A short description of test [1]: RPL19A-GFP modulators, yeast TOR pathway, confirmation, cell-based, S. cerevisiae, flow cytometry, cherry picks, mother/daughter gates (AID 2270;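 active = GFP response below 50% of the DMSO control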). To be noted: S. cerevisiae RPL19A-GFP strain, 3 h, at 10 µM, stronger effect = lower value, 100 = same GFP as DMSO wells.
Test [2] in a line: LAP4-GFP expression modulators in yeast, confirmation, cell-based, cherry picks, flow cytometry, mother/daughter gates (AID 2271;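 active = GFP response above 150% of the DMSO control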;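 also: ratio of sample to DMSO plate mean so 100% equals DMSO level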). The note with it: S. cerevisiae LAP4-GFP strain, 3 h, at 10 µM, stronger effect = higher value, 100 means same as DMSO control. An outline of the steps:
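Material: Alexa Fluor 633-labelled Saccharomyces cerevisiae GFP-fusion strain, single-plex | Amount: Yeast cells seeded at OD600 of 0.2 | Buffer or medium: SC growth medium | Schedule: 3 h exposure, 30 °C | Measured by: HT flow cytometry, GFP fluorescence channel | Evaluation: % GFP response vs DMSO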

Test [3] is described as follows: modulators of MEP2-GFP levels in yeast, confirmation, S. cerevisiae, flow cytometry GFP, cherry picks (AID 2272;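 active = GFP response above 150% of the DMSO control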;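 also: ratio of well signal to plate DMSO mean so 100% equals DMSO level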). The note with it: S. cerevisiae MEP2-GFP strain, 3 h, at 10 µM, stronger effect = higher value.
Test [4] is described as follows: AGP1-GFP expression modulators, hit retest, confirmation, cell-based, flow cytometry, S. cerevisiae, cherry picks (AID 2273).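 Also: median GFP channel fluorescence over the whole cell population gate.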 To be noted: S. cerevisiae AGP1-GFP strain, 3 h, at 10 µM.
Test [5] in a line: modulators of CIT2-GFP expression in yeast, confirmation, S. cerevisiae, GFP fusion, cherry picks, mother/daughter gates (AID 2274). The note with it: S. cerevisiae CIT2-GFP strain, flow cytometry, 3 h, at 10 µM, stronger effect = higher value.
Setting [6] is: measured here: daughter cell gate.
Where [7] appears, read: measured here: mother cell gate.
Setting [8] is: measured here: daughter cell gate response.
Setting [9] is: measured here: mother cell gate response.

This passage reports GFP response vs DMSO, GFP response relative to DMSO and GFP response, % of DMSO results from PubChem BioAssay.

Active and inactive are the calls of the source.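 The calls were made as follows, unless noted: active = GFP response above 150% of the DMSO level; inconclusive = fewer than 70 events counted for a yeast strain; inactive = the rest.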

Regarding `C=CCN1C(=O)C2(C(C#N)=C(N)Oc3n[nH]c(CCC)c32)c2ccccc21` (configuration not stated), the GFP response vs DMSO was 100% (inactive) in test [1], 99.8% in test [1] (setting [6]), 102% in test [1] (setting [7]) and 100% (inactive) in test [3]. Further, the GFP response relative to DMSO was 97.4% (inactive) in test [2], 100% in test [2] (setting [8]) and 98.3% in test [2] (setting [9]). In addition, the GFP response, % of DMSO in test [4] is 102% (inactive); in test [5], 100% (inactive); in test [5] (setting [6]) it was 98.1%; in test [5] (setting [7]), 102%.
For the molecule `CCc1c(C)c2cc(Cl)c(O)c(CN(C)C)c2oc1=O`, the GFP response vs DMSO was 95.1% (inactive) in test [1], 95.6% in test [1] (setting [6]), 94.8% in test [1] (setting [7]) and 106% (inactive) in test [3]. Moreover, the GFP response relative to DMSO in test [2] is 95.3% (inactive); in test [2] (setting [8]), 99%; in test [2] (setting [9]), 93.4%. The GFP response, % of DMSO is 93.9% (inactive) in test [4], 95.8% (inactive) in test [5], 95.8% in test [5] (setting [6]) and 94.9% in test [5] (setting [7]).
On to `COc1ccc(N2CCN(c3nc4c(C)cccn4c(=O)c3/C=C(\C#N)C(N)=O)CC2)cc1`, for which the GFP response vs DMSO in test [1] was 97.8% (inactive); in test [1] (setting [6]), 97.3%; in test [1] (setting [7]), 97.5%; in test [3], 103% (inactive). Further, the GFP response relative to DMSO in test [2] was 101% (inactive); in test [2] (setting [8]) it was 101%; in test [2] (setting [9]), 101%. In addition, the GFP response, % of DMSO was 106% (inactive) in test [4], 103% (inactive) in test [5], 105% in test [5] (setting [6]) and 102% in test [5] (setting [7]).
As for `O=C(NCc1ccc2c(c1)OCO2)c1nc(S(=O)(=O)Cc2ccccc2)ncc1Cl`, the GFP response vs DMSO is 97.8% (inactive) in test [1], 96.2% in test [1] (setting [6]), 97.4% in test [1] (setting [7]) and 99.5% (inactive) in test [3]. The GFP response relative to DMSO is 109% (inactive) in test [2], 102% in test [2] (setting [8]) and 109% in test [2] (setting [9]). Moreover, the GFP response, % of DMSO was 94.5% (inactive) in test [4], 99.3% (inactive) in test [5], 98.3% in test [5] (setting [6]) and 96.8% in test [5] (setting [7]).
Turning to `O=[N+]([O-])/C=C/c1cn(Cc2ccccc2)c2ccccc12`, the GFP response vs DMSO in test [1] was 103% (inactive); in test [1] (setting [6]) it was 98.1%; in test [1] (setting [7]) it was 98.2%; in test [3], 102% (inactive). In addition, the GFP response relative to DMSO in test [2] is 134% (inactive); in test [2] (setting [8]), 131%; in test [2] (setting [9]), 138%. The GFP response, % of DMSO in test [4] was 98.3% (inactive); in test [5] it was 96.5% (inactive); in test [5] (setting [6]) it was 94.8%; in test [5] (setting [7]), 91.2%.
Regarding `CCOC(=O)c1ccc(NC(=O)CCc2nc(-c3ccccc3)no2)cc1`, the GFP response vs DMSO in test [1] was 97.3% (inactive); in test [1] (setting [6]) it was 97%; in test [1] (setting [7]), 97.5%; in test [3] it was 106% (inactive). Also, the figures for the GFP response relative to DMSO in test [2], in test [2] (setting [8]) and in test [2] (setting [9]) were 107% (inactive), 107% and 108%, respectively. For the same molecule, the GFP response, % of DMSO is 99.3% (inactive) in test [4], 101% (inactive) in test [5], 101% in test [5] (setting [6]) and 98.2% in test [5] (setting [7]).
Take `COc1ccc(C2CC(c3c(-c4ccccc4)c4cc(Cl)ccc4[nH]c3=O)=NN2S(C)(=O)=O)cc1` (configuration not stated): the GFP response vs DMSO is 100% (inactive) in test [1], 99.1% in test [1] (setting [6]), 102% in test [1] (setting [7]) and 100% (inactive) in test [3]. Moreover, the GFP response relative to DMSO in test [2] was 99.2% (inactive); in test [2] (setting [8]), 97.6%; in test [2] (setting [9]), 97.2%. The GFP response, % of DMSO in test [4] was 99.9% (inactive); in test [5], 99.7% (inactive); in test [5] (setting [6]), 101%; in test [5] (setting [7]), 99.7%.
As to `Cc1cc2ccccn2c1C(=O)c1ccc([N+](=O)[O-])o1`, the GFP response vs DMSO is 102% (inactive) in test [1], 106% in test [1] (setting [6]), 94.6% in test [1] (setting [7]) and 132% (inactive) in test [3]. In addition, the GFP response relative to DMSO in test [2] was 195% (active); in test [2] (setting [8]) it was 182%; in test [2] (setting [9]), 196%. Moreover, the GFP response, % of DMSO in test [4] was 109% (inactive); in test [5], 98.4% (inactive); in test [5] (setting [6]), 106%; in test [5] (setting [7]), 87.8%.
Consider `O=C(NCc1ccccn1)c1cc(-c2ccc(Cl)cc2)oc1C(F)(F)F`, for which the GFP response vs DMSO was 99.5% (inactive) in test [1], 98.4% in test [1] (setting [6]), 99.8% in test [1] (setting [7]) and 100% (inactive) in test [3]. Also, the GFP response relative to DMSO is 103% (inactive) in test [2], 106% in test [2] (setting [8]) and 102% in test [2] (setting [9]). In addition, the GFP response, % of DMSO in test [4] was 99.4% (inactive); in test [5], 102% (inactive); in test [5] (setting [6]), 98.1%; in test [5] (setting [7]), 101%.
`Cc1c(Cc2ccccc2)c(NCCN(C)C)n2c(nc3ccccc32)c1C#N`: the GFP response vs DMSO in test [1] is 116% (inactive); in test [1] (setting [6]) it was 45.5%; in test [1] (setting [7]) it was 99%; in test [3] it was 187% (active). Also, the GFP response relative to DMSO in test [2] was 249% (active); in test [2] (setting [8]), 167%; in test [2] (setting [9]), 218%. Further, the GFP response, % of DMSO was 143% (inactive) in test [4], 116% (inactive) in test [5], 135% in test [5] (setting [6]) and 92.8% in test [5] (setting [7]).
Regarding `Nc1ccccc1NC(=O)c1ccccc1`, the GFP response vs DMSO in test [1] was 101% (inactive); in test [1] (setting [6]) it was 103%; in test [1] (setting [7]), 99.8%; in test [3], 106% (inactive). In addition, the GFP response relative to DMSO in test [2] is 98.9% (inactive); in test [2] (setting [8]) it was 96%; in test [2] (setting [9]), 99.5%. Besides, the GFP response, % of DMSO in test [4] is 98.4% (inactive); in test [5], 101% (inactive); in test [5] (setting [6]) it was 103%; in test [5] (setting [7]) it was 103%.
On to `O=C(Nc1ccccc1)c1c(F)cccc1F`, for which the GFP response vs DMSO in test [1] was 103% (inactive); in test [1] (setting [6]), 103%; in test [1] (setting [7]), 103%; in test [3] it was 105% (inactive). The GFP response relative to DMSO was 97% (inactive) in test [2], 97.5% in test [2] (setting [8]) and 96.2% in test [2] (setting [9]). Moreover, the GFP response, % of DMSO in test [4] is 102% (inactive); in test [5] it was 106% (inactive); in test [5] (setting [6]), 103%; in test [5] (setting [7]), 107%.
Regarding `CC(=O)c1ccc(N2CCN(C(=O)c3ccc(Br)cc3)CC2)c(F)c1`, the GFP response vs DMSO was 111% (inactive) in test [1], 95.4% in test [1] (setting [6]), 110% in test [1] (setting [7]) and 117% (inactive) in test [3]. Moreover, the figures for the GFP response relative to DMSO in test [2], in test [2] (setting [8]) and in test [2] (setting [9]) were 160% (active), 117% and 160%, respectively. Moreover, the GFP response, % of DMSO in test [4] was 115% (inactive); in test [5], 111% (inactive); in test [5] (setting [6]), 88.1%; in test [5] (setting [7]) it was 104%.
As for `CCCn1c(=O)c(C(=O)Nc2ccccc2C(=O)OCC)c(O)c2ccccc21`, the GFP response vs DMSO in test [1] is 95.1% (inactive); in test [1] (setting [6]), 96.7%; in test [1] (setting [7]), 95.2%; in test [3], 108% (inactive). The results for the GFP response relative to DMSO in test [2], in test [2] (setting [8]) and in test [2] (setting [9]) were 95.3% (inactive), 94.4% and 97.4%, respectively. In addition, the GFP response, % of DMSO in test [4] is 110% (inactive); in test [5] it was 100% (inactive); in test [5] (setting [6]), 103%; in test [5] (setting [7]), 100%.
Turning to `COC(=O)c1cc(N2C(=O)C3C(C2=O)C2(C)C=CC3(C)O2)ccc1Cl` (configuration not stated), the GFP response vs DMSO was 101% (inactive) in test [1], 101% in test [1] (setting [6]), 92.5% in test [1] (setting [7]) and 110% (inactive) in test [3]. The GFP response relative to DMSO in test [2] is 193% (active); in test [2] (setting [8]), 173%; in test [2] (setting [9]), 177%. Further, the GFP response, % of DMSO in test [4] is 106% (inactive); in test [5], 101% (inactive); in test [5] (setting [6]), 109%; in test [5] (setting [7]) it was 88.6%.
Consider `O=C(O)c1ccc2c3c(ncnc13)-c1ccccc1C2=O`, for which the GFP response vs DMSO was 113% (inactive) in test [1], 95.3% in test [1] (setting [6]), 107% in test [1] (setting [7]) and 135% (inactive) in test [3]. Further, the results for the GFP response relative to DMSO in test [2], in test [2] (setting [8]) and in test [2] (setting [9]) were 135% (inactive), 130% and 134%, respectively. For the same molecule, the GFP response, % of DMSO in test [4] is 105% (inactive); in test [5] it was 123% (inactive); in test [5] (setting [6]), 105%; in test [5] (setting [7]), 117%.
On to `O=C(NCCN1CCOCC1)c1ccc(CS(=O)(=O)Cc2ccccc2F)o1`, for which the GFP response vs DMSO is 99.6% (inactive) in test [1], 100% in test [1] (setting [6]), 99.7% in test [1] (setting [7]) and 103% (inactive) in test [3]. For the same molecule, the GFP response relative to DMSO in test [2] is 98.6% (inactive); in test [2] (setting [8]), 99.7%; in test [2] (setting [9]), 98.2%. Moreover, the GFP response, % of DMSO in test [4] is 104% (inactive); in test [5], 110% (inactive); in test [5] (setting [6]) it was 108%; in test [5] (setting [7]), 110%.
